{"source": "paper PMC4242102", "about": "(Investigational new drugs, 2013)", "key": {"[1]": {"tested_on": "B16F10 melanoma cells", "assay": "Cytotoxicity assay", "format": "cell-based, murine", "conditions": "Mus musculus, B16-F10, 72 h, read-out: IC50 on cell viability", "outline": "(§1)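 Cells maintained on uncoated flasks in RPMI 1640 with 10% FBS and 1% penicillin/streptomycin; mycoplasma-checked. Seeded at 3,000 cells/well, allowed ≥3 h adherence (37 °C, 5% CO2), then treated 72 h with graded test compound concentrations. CCK-8 or MTT colorimetric viability, expressed against vehicle-treated cultures. Triplicate wells, at least three independent runs. Apparent IC50 (concentration giving 50% viability) read from mean dose-response curves.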"}, "[2]": {"tested_on": "Fibroblasts", "assay": "Cytotoxicity assay", "format": "cell-based", "conditions": "Fibroblast, 72 h, read-out: IC50 on cell viability", "outline": "(§2)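 Cells grown in 0.2% gelatin-coated flasks in RPMI 1640 with 20% human serum, 2 mM glutamine, penicillin/streptomycin. Seeded at 3,000 cells/well and allowed to adhere ≥3 h (37 °C, 5% CO2), then exposed to a range of test compound concentrations for 72 h. Viability measured by CCK-8 or MTT, relative to vehicle-only cultures. Triplicate wells, ≥3 independent experiments. Apparent IC50 (concentration giving 50% viability) taken from mean dose-response curves.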"}, "[3]": {"tested_on": "2H11 endothelial cells", "assay": "Cytotoxicity assay", "format": "cell-based, murine", "conditions": "Mus musculus, Endothelial cell, 72 h, read-out: IC50 on cell viability", "outline": "as §1"}, "[4]": {"tested_on": "FSAII fibrosarcoma cells", "assay": "Cytotoxicity assay", "format": "cell-based, murine", "conditions": "Mus musculus, 72 h, read-out: IC50 on cell viability", "outline": "as §1"}, "[5]": {"tested_on": "A549 lung carcinoma cells", "assay": "Cytotoxicity assay", "format": "cell-based", "conditions": "Homo sapiens, A549, 72 h, read-out: IC50 on cell viability", "outline": "as §1"}, "[6]": {"assay": "General toxicity", "format": "in vivo", "conditions": "10 mg/kg IP BID, comparison study (Fig. 4b)"}, "[7]": {"tested_on": "SCK mammary carcinoma cells", "assay": "Cytotoxicity assay", "format": "cell-based, murine", "conditions": "Mus musculus, 72 h, read-out: IC50 on cell viability", "outline": "as §1"}, "[8]": {"tested_on": "MA148 ovarian carcinoma cells", "assay": "Cytotoxicity assay", "format": "cell-based", "conditions": "Homo sapiens, Ovarian carcinoma cell, 72 h, read-out: IC50 on cell viability", "outline": "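3,000 cells/well, left to adhere at least 3 h at 37 °C in 5% CO2, then exposed to various test compound concentrations for 72 h. Viability read colorimetrically (CCK-8 or MTT) as percentage of vehicle-only cultures. Each experiment in triplicate, repeated ≥3 times. Apparent IC50 (concentration for 50% viability) derived from averaged dose-response curves.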"}, "[9]": {"tested_on": "HUVEC", "assay": "Cytotoxicity assay", "format": "cell-based", "conditions": "Homo sapiens, 72 h, read-out: IC50 on cell viability", "outline": "as §2"}}}
{"smiles": "CN(C)CCNC(=O)COc1c2cccc1Cc1cccc(c1OCC(=O)NCCN(C)C)Cc1cccc(c1OCC(=O)NCCN(C)C)Cc1cccc(c1OCC(=O)NCCN(C)C)C2", "note": "[PTX008]", "values": [{"measurement": "IC50", "setting": "[1]", "value": 80, "unit": "µM"}, {"measurement": "IC50", "setting": "[2]", "value": 35, "unit": "µM"}, {"measurement": "IC50", "setting": "[3]", "value": "> 100", "unit": "µM"}, {"measurement": "IC50", "setting": "[4]", "value": "> 20", "unit": "µM"}, {"measurement": "IC50", "setting": "[5]", "value": 2000, "unit": "nM"}, {"measurement": "body weights of mice during treatment", "setting": "[6]", "value": "remained constant"}, {"measurement": "IC50", "setting": "[7]", "value": 100, "unit": "µM"}, {"measurement": "IC50", "setting": "[8]", "value": 500, "unit": "nM"}, {"measurement": "IC50", "setting": "[9]", "value": 3000, "unit": "nM"}]}
